In ChEMBL document CHEMBL4184319, “Fluorescent-Labeled Selective Adenosine A2B Receptor Antagonist Enables Competition Binding Assay by Flow Cytometry” (J Med Chem, 2018):

What was measured:
Adenosine receptor A2b [1] = target: T1, Adenosine receptor A2b (Mus musculus, UniProt Q60614); assay: Displacement of [3H]PSB-603 from recombinant mouse adenosine A2B receptor expressed in CHO cell membranes after 75 mins by liquid scintillation counting method
T1 sequence (Q60614 whole entry): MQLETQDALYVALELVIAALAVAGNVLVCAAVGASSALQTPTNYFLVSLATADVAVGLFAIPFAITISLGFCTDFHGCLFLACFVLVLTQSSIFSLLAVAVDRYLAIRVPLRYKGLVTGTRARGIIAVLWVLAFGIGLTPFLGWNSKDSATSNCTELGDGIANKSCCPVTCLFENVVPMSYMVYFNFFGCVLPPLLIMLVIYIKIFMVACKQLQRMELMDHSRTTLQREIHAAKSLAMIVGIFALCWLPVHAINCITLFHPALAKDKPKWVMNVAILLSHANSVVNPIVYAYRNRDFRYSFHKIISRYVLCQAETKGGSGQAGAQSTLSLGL
Procedure, shortened: (§1)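 [³H]PSB-603 (0.3 nM) used with CHO membranes expressing human, mouse or rat A2BAR, 75 min at rt. Membranes pre-incubated 10-15 min with ADA 0.12 IU/mL. Nonspecific binding defined with 10 µM DPCPX. DMSO 2.5 % final. Filtration on GF/B with ice-cold 50 mM Tris-HCl pH 7.4 containing 0.1 % BSA, then scintillation counting. Curves used 6-7 concentrations over 3 log units. At least three experiments.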

Adenosine receptor A1 [2] = target: T2, Adenosine receptor A1 (Rattus norvegicus, UniProt P25099); assay: Displacement of [3H]CCPA from adenosine A1 receptor in rat brain cortical membranes after 90 mins by liquid scintillation counting method; assay type: cell membranes
T2 sequence (P25099 whole entry): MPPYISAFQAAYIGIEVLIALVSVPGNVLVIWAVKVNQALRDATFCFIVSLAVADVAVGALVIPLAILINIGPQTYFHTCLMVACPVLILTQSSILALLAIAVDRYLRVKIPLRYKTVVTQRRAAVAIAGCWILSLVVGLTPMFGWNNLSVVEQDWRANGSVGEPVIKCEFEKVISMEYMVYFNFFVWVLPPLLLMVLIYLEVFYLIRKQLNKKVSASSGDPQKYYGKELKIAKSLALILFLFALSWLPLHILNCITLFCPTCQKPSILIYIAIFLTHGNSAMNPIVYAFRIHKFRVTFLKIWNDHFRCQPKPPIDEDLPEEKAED
Procedure, shortened: (§2)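 [³H]CCPA (1 nM) used with rat brain cortical or human A1-CHO membranes, 90 min at rt. Membranes pre-incubated 10-15 min with ADA 0.12 IU/mL. Nonspecific binding defined with 10 µM CADO. Compounds dissolved in DMSO, 2.5 % final. Filtration on GF/B filters with ice-cold Tris-HCl washes, then scintillation counting. Curves used 6-7 concentrations spanning 3 log units. At least three experiments, in duplicate (human) or triplicate (rat).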

Adenosine receptor A2a [3] = target: Adenosine receptor A2a (Rattus norvegicus, UniProt P30543); assay: Displacement of [3H]MSX-2 from adenosine A2A receptor in rat brain striatal membranes after 30 mins by liquid scintillation counting method; assay type: cell membranes, Striatum, Membrane
Adenosine receptor A2a (Rattus norvegicus, UniProt P30543), sequence (P30543 whole entry): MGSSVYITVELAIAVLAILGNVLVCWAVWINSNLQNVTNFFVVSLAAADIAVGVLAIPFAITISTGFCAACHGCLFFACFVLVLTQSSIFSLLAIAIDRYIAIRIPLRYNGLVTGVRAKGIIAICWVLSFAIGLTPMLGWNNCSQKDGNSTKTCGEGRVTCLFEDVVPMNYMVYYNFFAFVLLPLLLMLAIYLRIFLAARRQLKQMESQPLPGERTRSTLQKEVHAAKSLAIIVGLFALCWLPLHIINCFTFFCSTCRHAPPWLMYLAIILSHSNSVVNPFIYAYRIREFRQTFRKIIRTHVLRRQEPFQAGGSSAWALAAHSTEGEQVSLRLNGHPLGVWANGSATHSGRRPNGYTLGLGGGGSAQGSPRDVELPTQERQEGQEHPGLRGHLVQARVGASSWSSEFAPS
Procedure, shortened: (§3)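 [³H]MSX-2 (1 nM) used with rat striatal or human A2A-HEK membranes, 30 min at rt. Membranes pre-incubated 10-15 min with ADA 0.12 IU/mL. DMSO 2.5 % final. GF/B filtration, then scintillation counting. Curves used 6-7 concentrations over 3 log units. At least three experiments, in duplicate (human) or triplicate (rat).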

Adenosine receptor A2b [4] = target: T3, Adenosine receptor A2b (Homo sapiens, UniProt P29275); assay: Displacement of [3H]PSB-603 from recombinant human adenosine A2B receptor expressed in CHO cell membranes after 75 mins by liquid scintillation counting method; procedure, shortened: as §1
T3 sequence (P29275 whole entry): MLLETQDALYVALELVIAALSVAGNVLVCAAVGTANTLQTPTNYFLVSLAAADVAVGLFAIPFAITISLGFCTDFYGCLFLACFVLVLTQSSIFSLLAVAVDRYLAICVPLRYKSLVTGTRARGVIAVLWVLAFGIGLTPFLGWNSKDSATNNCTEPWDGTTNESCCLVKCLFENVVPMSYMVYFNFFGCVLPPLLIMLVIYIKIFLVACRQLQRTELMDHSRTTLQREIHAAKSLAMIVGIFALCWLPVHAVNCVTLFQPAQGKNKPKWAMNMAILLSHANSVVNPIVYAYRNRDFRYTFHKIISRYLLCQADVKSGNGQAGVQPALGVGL

Adenosine receptor A3 = target: T4, Adenosine receptor A3 (Homo sapiens, UniProt P0DMS8); assay: Displacement of [3H]PSB-11 from recombinant human adenosine A3 receptor expressed in CHO cell membranes after 45 mins by liquid scintillation counting method
T4 sequence (P0DMS8 whole entry): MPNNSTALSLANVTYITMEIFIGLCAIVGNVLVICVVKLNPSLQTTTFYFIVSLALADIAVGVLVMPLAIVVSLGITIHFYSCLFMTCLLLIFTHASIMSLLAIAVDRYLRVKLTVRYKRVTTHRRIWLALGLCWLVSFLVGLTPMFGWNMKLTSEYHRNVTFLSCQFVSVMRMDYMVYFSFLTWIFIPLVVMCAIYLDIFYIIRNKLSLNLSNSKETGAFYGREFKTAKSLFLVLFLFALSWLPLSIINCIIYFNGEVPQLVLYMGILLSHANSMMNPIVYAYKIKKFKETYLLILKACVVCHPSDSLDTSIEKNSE
Procedure, shortened: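 Human A3-CHO membranes incubated with [³H]PSB-11 (1 nM) for 45 min at rt, after 10-15 min pre-incubation with ADA 0.12 IU/mL. Nonspecific binding defined with 100 µM R-PIA. DMSO 2.5 % final. GF/B filtration, then scintillation counting. Curves used 6-7 concentrations over 3 log units. At least three experiments in duplicate.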

[5] = Selectivity ratio of Ki for adenosine A2A receptor in rat brain striatal membranes to Ki for recombinant human adenosine A2B receptor expressed in CHO cell membranes; assay type: cell-based
Adenosine receptor A1 [6] = target: T2, Adenosine receptor A1; assay: Displacement of [3H]-ADAC from adenosine A1 receptor in rat cerebral cortex membranes after 120 mins by filter binding method; assay type: cell membranes, Membrane
Adenosine receptor A2b [7] = target: T3, Adenosine receptor A2b; assay: Displacement of PSB-12105 from recombinant human adenosine A2B receptor expressed in CHO cell membranes preincubated for 30 mins followed by PSB-12105 addition measured after 20 mins by flow cytometric method; assay type: cell-based
Procedure, shortened: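 Live CHO-hA2B cells were pre-treated with ADA (2 U/mL, 2 h, 37°C), detached with 5 mM EDTA, and resuspended in HBSS with 2 U/mL ADA at 2.5×10^5 cells/well in 96-well format. Antagonists pre-incubated 30 min at 37°C, then fluorescent ligand (100 nM) added for 20 min at 37°C. 3-5 independent experiments in duplicate.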

Adenosine receptor A1 [8] = target: T5, Adenosine receptor A1 (Homo sapiens, UniProt P30542); assay: Displacement of [3H]CCPA from recombinant human adenosine A1 receptor expressed in CHO cell membranes after 90 mins by liquid scintillation counting method; procedure, shortened: as §2
T5 sequence (P30542 whole entry): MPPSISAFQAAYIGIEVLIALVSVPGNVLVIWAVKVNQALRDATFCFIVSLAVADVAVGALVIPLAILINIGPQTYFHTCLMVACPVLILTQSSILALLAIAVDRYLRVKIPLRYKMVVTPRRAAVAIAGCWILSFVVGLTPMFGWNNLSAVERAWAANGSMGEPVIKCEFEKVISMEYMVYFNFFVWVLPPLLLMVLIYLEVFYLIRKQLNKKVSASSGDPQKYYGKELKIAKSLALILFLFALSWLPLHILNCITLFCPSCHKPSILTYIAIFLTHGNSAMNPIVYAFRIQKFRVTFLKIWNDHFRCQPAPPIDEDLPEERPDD

Adenosine receptor A2a [9] = target: Adenosine receptor A2a (Homo sapiens, UniProt P29274); assay: Displacement of [3H]MSX-2 from recombinant human adenosine A2A receptor expressed in HEK cell membranes after 30 mins by liquid scintillation counting method
Adenosine receptor A2a (Homo sapiens, UniProt P29274), sequence (P29274 whole entry): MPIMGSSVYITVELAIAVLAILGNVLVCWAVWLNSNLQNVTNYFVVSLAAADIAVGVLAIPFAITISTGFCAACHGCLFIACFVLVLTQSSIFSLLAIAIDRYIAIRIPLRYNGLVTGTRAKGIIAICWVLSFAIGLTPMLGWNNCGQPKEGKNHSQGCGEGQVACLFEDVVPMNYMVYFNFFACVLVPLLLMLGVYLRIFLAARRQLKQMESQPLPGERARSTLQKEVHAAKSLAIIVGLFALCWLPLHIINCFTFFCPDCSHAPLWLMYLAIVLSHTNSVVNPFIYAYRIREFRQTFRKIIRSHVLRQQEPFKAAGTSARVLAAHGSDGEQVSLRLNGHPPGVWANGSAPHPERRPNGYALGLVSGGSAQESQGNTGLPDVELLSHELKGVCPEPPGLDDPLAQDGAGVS
Procedure, shortened: as §3, with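 “IU/mL. Nonspecific binding defined with 10 µM CGS15943.” for “IU/mL.”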

Homo sapiens [10] = species: Homo sapiens; assay: Selectivity ratio of Ki for recombinant human adenosine A2A receptor expressed in HEK cell membranes to Ki for recombinant human adenosine A2B receptor expressed in CHO cell membranes; assay type: cell-based
Adenosine receptor A1 [11] = target: T5, Adenosine receptor A1; assay: Displacement of [3H]DPCPX from recombinant human adenosine A1 receptor expressed in CHO cell membranes after 60 mins by scintillation counting method
[12] = target: T6, Adenosine receptor A1 (Homo sapiens) (UniProt P30542); assay: Antagonist activity at recombinant human adenosine A1 receptor expressed in CHO cell membranes assessed as inhibition of NECA-induced cAMP accumulation; assay type: functional, cell-based
T6 sequence (whole entry): T5 sequence (P30542 whole entry)

Homo sapiens [13] = species: Homo sapiens; assay: Selectivity ratio of Ki for recombinant human adenosine A3 receptor expressed in CHO cell membranes to Ki for recombinant human adenosine A2B receptor expressed in CHO cell membranes; assay type: cell-based
Adenosine receptor A2b [14] = target: T3, Adenosine receptor A2b; assay: Antagonist activity at recombinant human adenosine A2B receptor expressed in CHO cell membranes assessed as inhibition of NECA-induced cAMP accumulation preincubated for 1 hr followed by NECA induction measured after 5 mins in presence of [3H]cAMP and bovine cAMP-binding protein by liquid scintillation counting method; assay type: functional
Procedure, shortened: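 CHO cells stably expressing human A2BAR, pre-incubated with antagonist dilutions for 1 h at 37°C, then stimulated with NECA (10 µM final) for 5 min at 37°C. Reaction stopped with hot (90 °C) lysis solution (4 mM EDTA, 0.01 % Triton X100). cAMP quantified by radioactive competition with [³H]cAMP and bovine adrenal cAMP-binding protein. Response expressed as % of NECA response without antagonist. Means ± SEM, three independent experiments in duplicate.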

Cn1c(=O)c2c(ncn2C)n(C)c1=O [CAFFEINE]
Ki (Adenosine receptor A2b [1]): 23000 nM

CCCn1c(=O)[nH]c2nc(-c3ccc(OCC(=O)NCCCCC4=C5C(C)=CC(C)=[N+]5[B-](F)(F)n5c(C)cc(C)c54)cc3)[nH]c2c1=O
Ki (Adenosine receptor A1 [2]): 178 nM
Ki (Adenosine receptor A2a [3]): 1570 nM
Ki (Adenosine receptor A2b [4]): 24.4 nM
Ki (Adenosine receptor A3): 719 nM
Ratio Ki [5]: 64

CCCn1c(=O)[nH]c2nc(-c3ccc(OCC(=O)NCCCCc4ccccc4)cc3)[nH]c2c1=O
Ki (Adenosine receptor A1 [2]): 29.6 nM
Ki (Adenosine receptor A2a [3]): 498 nM
Ki (Adenosine receptor A2b [4]): 3.3 nM
Ki (Adenosine receptor A3): 1410 nM
Ratio Ki [5]: > 150

CCCn1c(=O)[nH]c2nc(-c3ccc(OCC(=O)NCCCC4=C5C(C)=CC(C)=[N+]5[B-](F)(F)n5c(C)cc(C)c54)cc3)[nH]c2c1=O
Ki (Adenosine receptor A1 [2]): 168 nM
Ki (Adenosine receptor A2a [3]): 2150 nM
Ki (Adenosine receptor A2b [4]): 11.6 nM
Ki (Adenosine receptor A3): 904 nM
Ratio Ki [5]: > 150

O=C(Cc1ccc(NC(=O)Cc2ccc(Nc3ncnc4c3ncn4[C@@H]3O[C@H](CO)[C@@H](O)[C@H]3O)cc2)cc1)NCCNC(=S)Nc1ccc(-c2c3ccc(=O)cc-3oc3cc(O)ccc23)c(C(=O)O)c1
Ki (Adenosine receptor A1 [6]): 7.1 nM

CCCN1C(=O)N=C2N=C(c3ccc(S(=O)(=O)N4CCN(Cc5ccccc5)CC4)cc3)N=C2C1=O
IC50 (Adenosine receptor A2b [7]): 23.5 nM

CCCn1c(=O)[nH]c2nc(-c3ccc(OCC(=O)NCCCCCC4=C5C(C)=CC(C)=[N+]5[B-](F)(F)n5c(C)cc(C)c54)cc3)[nH]c2c1=O
Ki (Adenosine receptor A1 [8]): 714 nM
Ki (Adenosine receptor A1 [2]): 77.9 nM
Ki (Adenosine receptor A2a [3]): 477 nM
Ki (Adenosine receptor A2a [9]): 58.7 nM
Ki (Adenosine receptor A2b [4]): 5.9 nM
Ki (Adenosine receptor A3): 4550 nM
Ratio Ki [5]: 81
Ratio Ki (Homo sapiens [10]): 9.9

CCCn1c(=O)[nH]c2nc(-c3ccc(OCC(=O)NCCCCCCCCCCC4=C5C(C)=CC(C)=[N+]5[B-](F)(F)n5c(C)cc(C)c54)cc3)[nH]c2c1=O
Ki (Adenosine receptor A1 [8]): > 10000 nM
Ki (Adenosine receptor A1 [2]): 227 nM
Ki (Adenosine receptor A2a [3]): > 10000 nM
Ki (Adenosine receptor A2a [9]): 1600 nM
Ki (Adenosine receptor A2b [4]): 7.82 nM
Ki (Adenosine receptor A3): ≥ 10000 nM
Ratio Ki [5]: > 150
Ratio Ki (Homo sapiens [10]): > 150

CCCn1c(=O)c2[nH]c(-c3ccc(OCC(=O)NCCNC(=O)CCCCCNC(=O)COc4ccc(/C=C/C5=[N+]6C(=Cc7ccc(-c8cccs8)n7[B-]6(F)F)C=C5)cc4)cc3)nc2n(CCC)c1=O
Kd (Adenosine receptor A1 [11]): 151 nM
Kb [12]: 209 nM

CCCN1C(=O)N=C2N=C(c3ccc(S(=O)(=O)N4CCN(Cc5ccc(Cl)cc5)CC4)cc3)N=C2C1=O
IC50 (Adenosine receptor A2b [7]): 1.06 nM

CCCn1c(=O)[nH]c2nc(-c3ccc(OCC(=O)NCc4ccccc4)cc3)[nH]c2c1=O
Ki (Adenosine receptor A1 [2]): 27.2 nM
Ki (Adenosine receptor A2a [3]): > 10000 nM
Ki (Adenosine receptor A2b [4]): 7 nM
Ki (Adenosine receptor A3): 266 nM
Ratio Ki [5]: > 150
Ratio Ki (Homo sapiens [13]): 38
IC50 (Adenosine receptor A2b [14]): 135 nM

CCCn1c(=O)[nH]c2nc(-c3ccc(OCC(=O)NCCc4ccccc4)cc3)[nH]c2c1=O
Ki (Adenosine receptor A1 [2]): 7.85 nM
Ki (Adenosine receptor A2a [3]): > 10000 nM
Ki (Adenosine receptor A2b [4]): 7.45 nM
Ki (Adenosine receptor A3): > 10000 nM
Ratio Ki [5]: > 150
IC50 (Adenosine receptor A2b [14]): 141 nM

CCCn1c(=O)[nH]c2nc(-c3ccc(OCC(=O)NCCCc4ccccc4)cc3)[nH]c2c1=O
Ki (Adenosine receptor A1 [2]): 35.3 nM
Ki (Adenosine receptor A2a [3]): > 10000 nM
Ki (Adenosine receptor A2b [4]): 27.9 nM
Ki (Adenosine receptor A3): 2990 nM
Ratio Ki [5]: > 150
IC50 (Adenosine receptor A2b [14]): 174 nM

O=C(Cc1ccc(NC(=O)Cc2ccc(Nc3ncnc4c3ncn4[C@@H]3O[C@H](CO)[C@@H](O)[C@H]3O)cc2)cc1)NCCNc1ccc([N+](=O)[O-])c2nonc12
Ki (Adenosine receptor A1 [6]): 4.3 nM
